KCNK3 inh: human KCNK3 channel inhibitors, primary screen, CHO cells, FluxOR thallium flux, B-score | FluxOR fluorescence; stronger effect = lower value | 0.84% of 340,000 active | B-score at 10 µM | Potassium channel subfamily K member 3 (Homo sapiens), O14649;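 active = B-score under library mean minus 4 SD, starting fluorescence ratio at most library mean plus 5 SD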;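 note: more negative B-score means stronger inhibition of thallium flux through KCNK3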
Target sequence (O14649 whole entry, looked up): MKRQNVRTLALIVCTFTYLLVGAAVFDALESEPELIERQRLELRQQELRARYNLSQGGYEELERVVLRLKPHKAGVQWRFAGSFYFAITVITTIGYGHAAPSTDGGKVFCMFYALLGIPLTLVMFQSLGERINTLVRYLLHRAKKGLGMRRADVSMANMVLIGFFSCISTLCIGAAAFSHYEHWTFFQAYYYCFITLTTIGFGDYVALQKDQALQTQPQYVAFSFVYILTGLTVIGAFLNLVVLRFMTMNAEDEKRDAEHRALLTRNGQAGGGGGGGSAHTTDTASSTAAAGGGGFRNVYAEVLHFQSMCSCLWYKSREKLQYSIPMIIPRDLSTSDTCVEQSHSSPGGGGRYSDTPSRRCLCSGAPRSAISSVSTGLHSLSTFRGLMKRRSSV
KCNQ1 act: potentiators or activators of KCNQ1 channel, primary screen, cell-based, thallium flux, high-throughput; Potassium voltage-gated channel subfamily KQT member 1 (Homo sapiens), P51787; CHO-K1 KCNQ1, thallium flux FluxOR fluorescence; stronger effect = higher value; B-score at 10 µM; 0.35% of 310,000 active;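 active = fluorescence ratio B-score, a plate-corrected score, at least three library SD, with initial intensity B-score within 5 SD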
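System: CHO-K1 cells stably expressing KCNQ1 / Medium: assay buffer for compound exposure, DMSO matched across wells / Reagent: thallium- and potassium-containing depolarizing buffer / Compound: one concentration, matched DMSO / Incubation: 20 min compound pretreatment at room temperature / Measured by: kinetic FluxOR fluorescence, 10 s baseline plus 110 s post-stimulus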
KCNQ1 block: inhibitors of human KCNQ1 channel, primary screen, cell-based, thallium flux, high-throughput; CHO-K1 KCNQ1, FluxOR thallium flux fluorescence; stronger effect = higher value; 1.3% of 310,000 active; B-score at 10 µM;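 active = compounds whose thallium flux B-score, printed positive for inhibition, exceeds three library SD while starting fluorescence stays within three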;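 note: channel opened by potassium depolarization with thallium stimulus after 20 min compound exposure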
KCNK9 block: KCNK9 potassium channel inhibitors, primary screen, HEK293 cells, thallium flux; Potassium channel subfamily K member 9 (Homo sapiens), Q9NPC2; 1.2% of 310,000 active; B-score at 10 µM; FluxOR thallium flux fluorescence; stronger effect = lower value;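 active = ratio B-score over 3 SD below the library mean, with starting fluorescence within 5 SD of its mean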;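 note: negative B-score means less thallium flux so channel inhibition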
hERG rescue: hERG rescue from dofetilide block, primary screen, cell-based, CHO-hERG, FluxOR thallium flux, dofetilide IC70; Voltage-gated inwardly rectifying potassium channel KCNH2 (Homo sapiens), Q12809; dofetilide IC70 present; activation (rescue from dofetilide block), less the hit threshold, % at 10 µM; 0.51% of 310,000 active; AID 1511, 2009;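 active = activation above the mean of controls blocked by dofetilide plus 5 SD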;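 note: thallium influx through hERG after potassium depolarization seen as dye fluorescence rise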
* marks the source's active call; other numbers are inactive results; i = inactive; · = no result given. An excerpt weighted towards active compounds, which were near 3.1% of everything screened.

SMILES	KCNK3 inh	KCNQ1 act	KCNQ1 block	KCNK9 block	hERG rescue
COc1cc(O)cc2c1cc([N+](=O)[O-])c1c(C(=O)O)cc3c(c12)OCO3	i	·	·	·	·
Cc1ccc2c(c1)C1CN(C)CCC1N2C(=S)Nc1cccnc1 (centres undefined)	i	i	i	i	-11
C[C@H]1CC[C@@]2(C)[C@@H](CC[C@@H]3[C@@H]2CC[C@]2(C)[C@@H](O)CC[C@@H]32)C1	i	i	i	i	-2
Cc1cccc(NP(=O)(Oc2ccccc2F)Oc2ccccc2F)c1	i	i	i	-7.2*	-27
O=C1NC(=O)N(c2ccc3c(c2)OCO3)C(=O)/C1=C/c1ccc(N2CCCCC2)o1	i	i	6*	-7.7*	-19
O=c1[nH]c(=S)n(CCC2=CCCCC2)c(O)c1C=NC1CCN(Cc2ccccc2)CC1	i	i	7*	i	-23
N#CC1=C(N)Oc2cc(O)ccc2C1c1ccc2c(c1)OCO2 (centres undefined)	i	i	i	-7.5*	-11
CCn1c(O)c(C=Nc2ccc(N3CCOCC3)cc2)c(=O)n(CC)c1=S	i	i	7*	i	-19
Cc1ccc(C)c(NP(=O)(Oc2ccccc2)Oc2ccccc2)c1	i	i	i	i	-3
O=c1[nH]c(=S)[nH]c(O)c1/C=C1/C=c2ccccc2=N1	i	i	i	i	45*
Cc1ccc(/C=C2\C(=O)NC(=S)N(c3ccc(F)cc3)C2=O)s1	i	i	i	i	11*
Cc1ccsc1C(=O)C1CCCN(Cc2cnc(N3CCCC3)s2)C1 (centres undefined)	i	i	i	i	-3
Cc1noc(C)c1CSCC(=O)Nc1ccc(C#N)c(Cl)c1	i	·	·	·	·
CCN(CC)c1ccc(/C=C2\C(=O)NC(=S)N(c3ccc(OC)cc3OC)C2=O)o1	i	i	6*	i	-23
COc1ccc(CC(C)NCCC(c2ccccc2)c2ccccc2)cc1 (centres undefined)	i	i	6*	i	-28
Oc1ccc(/C=N/NP(=S)(c2ccccc2)c2ccccc2)c(O)c1O	i	i	i	i	-12
Cc1cccc(CN2CCCN(Cc3ccc(Cl)cc3)S2(=O)=O)c1	i	i	i	i	-5
CN1CCN(C(=O)COc2ccc3ccccc3c2Br)CC1	i	i	i	i	-7
COC(=O)C1=C(c2cccc(C#N)c2)C[C@@H]2CC[C@H]1N2C(=O)N1CCOCC1	i	·	·	·	·
c1ccc(C[n+]2ccccc2)cc1	i	i	7*	i	-7
CCN(CC)C(=O)c1ccc(NC(=O)COC(=O)c2ccc(Cl)s2)cc1	i	·	·	·	·
c1ccc(-c2ccc(-c3n(-c4ccccn4)c4ccccc4[n+]3-c3ccccn3)cc2)cc1	i	i	9*	i	-31
Oc1ccc(-[n+]2c(-c3ccccc3)cc(-c3ccccc3)cc2-c2ccccc2)cc1	i	i	10*	-7.3*	-50
Cc1ccc(/C=C2\C(=O)NC(=S)N(c3ccc(F)cc3)C2=O)o1	i	i	i	i	0
COc1cccc(NP(=O)(Oc2ccc(Cl)cc2)Oc2ccc(Cl)cc2)c1	i	i	i	-6.7*	-4
SMILES	KCNK3 inh	KCNQ1 act	KCNQ1 block	KCNK9 block	hERG rescue
OC(CN1CC=C(c2ccccc2)CC1)c1ccccc1 (centres undefined)	i	i	i	i	-5
Cc1cccc(OP(=O)(Oc2ccccc2)OC(c2ccccc2)C(F)(F)F)c1 (centres undefined)	i	i	8*	i	-11
CC[n+]1c(-c2ccccc2)c2cc(N)ccc2c2ccc(N)cc21	i	·	·	·	·
CC1=CC2OC3CC4OC(=O)C=CC=CC(=O)OCCC(C)C(O)C(=O)OCC2(CC1O)C4(C)C31CO1 (centres undefined)	i	·	·	·	·
Cc1cccn2c(=O)c3c(nc12)N1CCC(Cc2ccccc2)CC1C1(C3)C(=O)N(C)C(=O)N(C)C1=O (centres undefined)	i	i	i	-6.6*	-11
COC(/C(C)=C/C=C/C(C)=C/c1coc(C)n1)C(C)C1CC(O)C2(C)OC2C=CC(C)C2CC(CC(=O)O2)CC2OC2C(=O)O1 (centres undefined)	i	·	·	·	·
O=C(c1cc(F)ccc1F)C1CCCN(CCCc2ccccc2)C1 (centres undefined)	i	i	i	i	-16
C/C1=C\[C@@H](C)C/C=C/[C@H]2[C@@H]3O[C@]3(C)[C@@H](C)[C@H]3[C@H](Cc4c[nH]c5ccccc45)NC(=O)[C@]32C(=O)/C=C/C(=O)[C@@H]1O	i	22*	i	i	-1
CCOc1cccc(CNCCc2c(C)[nH]c3ccc(OC(F)(F)F)cc23)c1O	i	i	12*	i	-21
CC1C(c2ccccc2)OC(=O)N1C (centres undefined)	i	·	·	·	·
COC(=O)C1=C(c2ccccc2)C[C@@H]2CC[C@H]1N2C(=O)NCCNC(C)=O	i	i	i	i	-4
Cc1ccccc1NC(=O)c1cc(-c2ccccc2)n(CCCN2CCOCC2)c1C	i	i	i	i	-8
CCC(=NCc1cc(OC)cc(OC)c1)c1c(O)n(C2CCCCC2)c(=O)[nH]c1=O	i	i	i	i	-11
COc1ccc(-[n+]2c(-c3ccccc3)cc(-c3ccccc3)cc2-c2ccccc2)cc1	·	i	6*	-8.8*	-30
CC1=CC2/C=C(\C)CCC(O)C(O)/C=C/C(=O)C23C(=O)NC(CC(C)C)C3C1C (centres undefined)	i	10*	i	i	-12
Cn1cccc1CNCCc1ccccc1	·	i	i	i	6.4*
CC(C)(C)c1cc([N+](=O)[O-])cc(C(C)(C)C)c1O	·	i	6*	i	-18
CCC(=O)OC1(c2ccccc2)C(C)CN(C)CC1C (centres undefined)	i	i	i	i	-13
CC(=O)C1CCC2C3CCC4CC(O)CCC4(C)C3C(O)CC12C (centres undefined)	i	·	·	·	·
CCN(CC)c1ccc(/C=C2\C(=O)NC(=S)N(C)C2=O)o1	i	i	7*	i	-7
O=C1NC(=O)C2(CCN(c3ccccc3)CC2)C(=O)N1	i	·	·	·	·
N#CC(C#N)=NNc1ccc(-n2ccc(C(F)(F)F)n2)cc1	i	i	7*	i	-36
O=C1c2ccccc2C2(c3ccc(Cl)cc3)NCCN12 (centres undefined)	i	i	i	i	4.8*
